Results of several laboratories.
Each line is one published result; the experiments were not run side by side.
Target: Cyclin-dependent kinase 18 (CDK18, Homo sapiens, UniProt Q07002)

CN(C)c1ncnc(-c2ccc3nc(Nc4cc(CN5CCN(C(=O)CC(F)(F)F)CC5)ccn4)[nH]c3c2)c1Cl — remaining binding (cell-free assay; competition with immobilised ligand; 1 µM): 100%
N[C@H]1CCN(c2nccc(-c3cnn4ncccc34)n2)C1 — remaining binding (binding; 1 µM): 100%
COc1cnc(Nc2cccc(S(N)(=O)=O)c2)nc1N1CCN(c2ccccc2)C(=O)C1 — remaining binding (binding; competition with immobilised ligand; 1 µM): 100%
FC(F)(F)Oc1cccc(-c2cnc3ccc(-c4ccncc4)nn23)c1 — remaining binding (cell-free assay; competition with immobilised ligand; 5 µM): 46%
O=c1nc(-c2ccccn2)sc2ccccc12 — remaining binding (binding; competition with immobilised ligand; 1 µM): 94%
O=C(c1ccc(Nc2nccc(-c3cc4ccccc4s3)n2)cc1)N1CCC(N2CCCC2)CC1 — remaining binding (binding; competition with immobilised ligand; 1 µM): 100%
C[C@@H](c1ccc(-n2cnc3c(N)ncnc32)cc1)N1CCc2nn(C)c(Cc3ccccc3)c2C1=O — remaining binding (binding; competition with immobilised ligand; 0.1 µM): 100%
CC1=C(C#N)[C@@H](c2ccc3[nH]nc(C)c3c2)C(C#N)=C(c2ccc(Cl)cc2)N1 — remaining binding (cell-free assay; competition with immobilised ligand; 1 µM): 100%
O=C(Nc1c[nH]nc1C(=O)NC1CCNCC1)c1cc(F)cc(F)c1 — remaining binding (binding; competition with immobilised ligand; 1 µM): 78%
O=C(NCCCN1CCOCC1)c1ccc(Nc2ncc(Cl)c(-c3ccc(Cl)s3)n2)cc1 — remaining binding (binding; competition with immobilised ligand; 1 µM): 70%
CN1CCN(c2ccc(Nc3nccc(-c4cccc([N+](=O)[O-])c4)n3)cc2C(F)(F)F)CC1 — remaining binding (binding; 10 µM): 56%
CNC(=O)Nc1ccc2c(c1)[C@@]1(CC2)OC(=O)N(CC(=O)N(Cc2ccc(F)cc2)[C@@H](C)C(F)(F)F)C1=O — remaining binding (cell-free assay; competition with immobilised ligand; 1 µM): 100%
C[C@H]1CCN(c2nccc(-c3cnn4ncccc34)n2)C1 — remaining binding (binding; 1 µM): 100%
CN(C)C(=O)Cn1cc(-c2nc(C3(c4ccc(-c5cnc(N)nc5)cc4)CC3)no2)cn1 — remaining binding (cell-free assay; competition with immobilised ligand; 1 µM): 83%
COc1ccnn2ncc(-c3ccnc(N(C)C)n3)c12 — remaining binding (binding; 1 µM): 100%
COc1ncc2cc3ccccc3nc2c1C#N — remaining binding (cell-free assay; competition with immobilised ligand; 5 µM): 90%
CC1CCCN1c1nccc(-c2cnn3ncccc23)n1 (centres unmarked) — remaining binding (binding; 1 µM): 100%
NS(=O)(=O)c1cc(NC(=O)Cc2ccccc2)ccc1Oc1cccc(Cl)c1 — remaining binding (cell-free assay; competition with immobilised ligand; 1 µM): 100%
CN(CCCC(F)(F)F)c1nccc(-c2cnn3ncccc23)n1 — remaining binding (binding; 1 µM): 52%
Cc1cnc(Nc2ccc(C(=O)N3CCC(N4CCCC4)CC3)cc2)nc1-c1cc2ccccc2s1 — remaining binding (binding; competition with immobilised ligand; 1 µM): 100%
CNC(=O)[C@@H]1CC[C@@H](n2c(-c3ccc4cnccc4c3)nc3ccc(C(=O)NCc4cccc(C(N)=O)c4)cc32)C1 — remaining binding (binding; competition with immobilised ligand; 1 µM): 100%
Cc1cnn2ncc(-c3ccnc(N(C)C)n3)c2c1 — remaining binding (binding; 1 µM): 100%
CN(c1ccnc(CNc2nc(Nc3ccc4c(c3)CC(=O)N4)ncc2C(F)(F)F)n1)S(C)(=O)=O — remaining binding (cell-free assay; competition with immobilised ligand; 1 µM): 100%
